Experimental data: ChEMBL document CHEMBL1212759, “Antifungal activity of colistin against mucorales species in vitro and in a murine model of Rhizopus oryzae pulmonary infection” (Antimicrob Agents Chemother, 2010)
The source made the active and inactive calls. The rule behind the calls is not given here.

Columns and labels:
Rhizopus arrhizus [1] = assay: Antimicrobial activity against Rhizopus oryzae isolate 6725 after 24 hrs in RMPI 1640 medium by broth microdilution method; type: functional, organism-based
How it was run: (§1)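 Broth microdilution in RPMI 1640 with […], without bicarbonate. Colistin was serially diluted 64 to 0.06 μg/ml. Spores came from YAG plates grown 48–72 h at 37°C, were filtered and counted, and were inoculated at 0.5 × 10^4 to 4 × 10^4 cells/ml. Plates were incubated 24 h at 37°C. MIC was read visually as the lowest concentration giving 100% growth inhibition.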

Rhizopus arrhizus [2] = assay: Antimicrobial activity against Rhizopus oryzae isolate 5879 after 24 hrs in RMPI 1640 medium by broth microdilution method; type: functional, organism-based; how it was run: as §1
[3] = test system: Cunninghamella bertholletiae; assay: Antimicrobial activity against Cunninghamella bertholletiae isolate 6733 after 24 hrs in RMPI 1640 medium by broth microdilution method; type: functional, organism-based
How it was run: (§2)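 Colistin was serially diluted from 64 to 0.06 μg/ml in RPMI 1640 with glucamine and without bicarbonate. Fresh spores from 48–72 h YAG plates were added at 0.5 × 10^4 to 4 × 10^4 cells/ml. Plates were incubated 24 h at 37°C. MIC was read visually as the lowest concentration giving 100% growth inhibition.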

Mucor circinelloides [4] = assay: Ratio of MFC to MIC for Mucor circinelloides isolate 4480 after 24 hrs in RMPI 1640 medium by broth microdilution method; type: functional, organism-based
How it was run: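 RPMI 1640 microdilution with colistin at 64 to 0.06 μg/ml and spores at 0.5 × 10^4 to 4 × 10^4 cells/ml, incubated 24 h at 37°C. MIC was read visually as 100% inhibition. For MFC, 20 μl from clear wells and from the last growth well were subcultured onto YAG. MFC was the lowest concentration giving fewer than three colonies at 24 h (≥99.9% killing). The line reports the MFC/MIC ratio.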

Rhizopus [5] = assay: Antimicrobial activity against Rhizopus sp. isolate 4523 after 24 hrs in yeast nitrogen base complete medium by broth microdilution method; type: functional, organism-based
How it was run: (§3)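 Microdilution was done in yeast nitrogen base complete medium, with colistin serially diluted 128 to 0.12 μg/ml. Spores were harvested from YAG plates (48–72 h, 37°C), washed, filtered and counted, then added at 0.5 × 10^4 to 4 × 10^4 cells/ml. After 24 h at 37°C, MIC was taken visually as the lowest concentration with complete growth inhibition.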

Rhizopus microsporus = assay: Antimicrobial activity against Rhizopus microsporus isolate 6164 after 24 hrs in RMPI 1640 medium by broth microdilution method; type: functional; how it was run: as §2
Rhizopus arrhizus [6] = assay: Antimicrobial activity against Rhizopus oryzae isolate 6093 after 24 hrs in RMPI 1640 medium by broth microdilution method; type: functional, organism-based; how it was run: as §1
Rhizopus arrhizus [7] = assay: Antimicrobial activity against Rhizopus oryzae assessed as plasma membrane disruption-related ATP release at 32 ug/ml after 5 mins by Cell Titer-Glo luminescent assay; type: functional, organism-based
How it was run: (§4)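 Spores at 10^7 cells/ml in RPMI 1640 were germinated about 6 h at 37°C. Germlings were resuspended in RPMI with colistin at 8 or 32 μg/ml, or drug-free, and shaken at 37°C. Supernatants taken at 5, 30, 60 and 90 min were assayed for released ATP by CellTiter-Glo luminescence.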

[8] = test system: Cunninghamella bertholletiae; assay: Antimicrobial activity against Cunninghamella bertholletiae isolate 5633 after 24 hrs in RMPI 1640 medium by broth microdilution method; type: functional, organism-based; how it was run: as §2
[9] = test system: Cunninghamella bertholletiae; assay: Antimicrobial activity against Cunninghamella bertholletiae isolate 6733 after 24 hrs in yeast nitrogen base complete medium by broth microdilution method; type: functional, organism-based
How it was run: (§5)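 Broth microdilution in YNB complete medium with colistin at 128 to 0.12 μg/ml. Freshly collected spores were inoculated at 0.5 × 10^4 to 4 × 10^4 cells/ml and incubated 24 h at 37°C. MIC was read visually as the lowest concentration with complete (100%) growth inhibition.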

Rhizopus homothallicus [10] = assay: Antimicrobial activity against Rhizopus homothallicus isolate 6360 after 24 hrs in RMPI 1640 medium by broth microdilution method; type: functional; how it was run: as §2
Rhizopus [11] = assay: Antimicrobial activity against […] isolate 6254 after 24 hrs in yeast nitrogen base complete medium by broth microdilution method; type: functional, organism-based; how it was run: as §5
Rhizopus arrhizus [12] = assay: Antimicrobial activity against Rhizopus oryzae assessed as plasma membrane disruption-related ATP release at 8 ug/ml after 5 mins by Cell Titer-Glo luminescent assay; type: functional, organism-based; how it was run: as §4
[13] = test system: Cunninghamella bertholletiae; assay: Antimicrobial activity against Cunninghamella bertholletiae isolate 6694 after 24 hrs in RMPI 1640 medium by broth microdilution method; type: functional, organism-based; how it was run: as §2
Rhizopus homothallicus [14] = assay: Antimicrobial activity against Rhizopus homothallicus isolate 6360 after 24 hrs in yeast nitrogen base complete medium by broth microdilution method; type: functional; how it was run: as §5
Rhizopus arrhizus [15] = assay: Antimicrobial activity against Rhizopus oryzae isolate 6725 after 24 hrs in yeast nitrogen base complete medium by broth microdilution method; type: functional, organism-based; how it was run: as §3
Rhizopus arrhizus [16] = assay: Antimicrobial activity against Rhizopus oryzae at 8 ug/disk after 24 hrs by disk diffusion method; type: functional, organism-based
How it was run: (§6)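 Paper disks loaded with 8, 16 or 32 μg colistin were placed on agar plates inoculated with 200 μl of a 10^6 cells/ml R. oryzae spore suspension. After 24 h at 37°C, the diameter of the inhibition zone was measured.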

Rhizopus arrhizus [17] = assay: Antimicrobial activity against Rhizopus oryzae isolate 5799 after 24 hrs in yeast nitrogen base complete medium by broth microdilution method; type: functional, organism-based; how it was run: as §3
Rhizopus arrhizus [18] = assay: Antimicrobial activity against Rhizopus oryzae at 16 ug/disk after 24 hrs by disk diffusion method; type: functional, organism-based; how it was run: as §6
Rhizopus arrhizus [19] = assay: Antimicrobial activity against Rhizopus oryzae isolate 5496 after 24 hrs in yeast nitrogen base complete medium by broth microdilution method; type: functional, organism-based; how it was run: as §5
[20] = test system: Cunninghamella bertholletiae; assay: Antimicrobial activity against Cunninghamella bertholletiae isolate 5633 after 24 hrs in yeast nitrogen base complete medium by broth microdilution method; type: functional, organism-based; how it was run: as §5
Rhizopus arrhizus [21] = assay: Antimicrobial activity against Rhizopus oryzae assessed as reduction in hyphal viability at 8 ug/ml after 24 hrs by XTT assay; type: functional, organism-based
How it was run: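 R. oryzae mycelia were shaken at 37°C in RPMI 1640 with colistin, amphotericin B or both; drug-free RPMI served as control. At 0, 2, 6 and 24 h, pellets received XTT (1 mg) plus menadione (0.17 mg) in 1 ml PBS for 1 h at 37°C, then OD405 was read. Viability is drug OD405 divided by control OD405; at least three experiments.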

Mucor circinelloides [22] = assay: Antimicrobial activity against Mucor circinelloides isolate 4480 after 24 hrs in yeast nitrogen base complete medium by broth microdilution method; type: functional, organism-based; how it was run: as §5
Rhizopus arrhizus [23] = assay: Antimicrobial activity against Rhizopus oryzae at 32 ug/disk after 24 hrs by disk diffusion method; type: functional, organism-based; how it was run: as §6
Rhizopus arrhizus [24] = assay: Antimicrobial activity against Rhizopus oryzae isolate 5879 after 24 hrs in yeast nitrogen base complete medium by broth microdilution method; type: functional, organism-based; how it was run: as §3
Rhizopus homothallicus [25] = assay: Antimicrobial activity against Rhizopus homothallicus isolate 5910 after 24 hrs in yeast nitrogen base complete medium by broth microdilution method; type: functional; how it was run: as §5

COLISTIN
MFC (Rhizopus arrhizus [1]): 32 µg/mL
MIC (Rhizopus arrhizus [1]): 16 µg/mL
MFC (Rhizopus arrhizus [2]): 32 µg/mL
MIC (Rhizopus arrhizus [2]): 32 µg/mL
MFC [3]: 64 µg/mL
MIC [3]: 32 µg/mL
Ratio (Mucor circinelloides [4]): 2
MFC (Rhizopus [5]): > 128 µg/mL
MIC (Rhizopus [5]): 128 µg/mL
MFC (Rhizopus microsporus): 64 µg/mL
MIC (Rhizopus microsporus): 32 µg/mL
MFC (Rhizopus arrhizus [6]): 32 µg/mL
MIC (Rhizopus arrhizus [6]): 16 µg/mL
Activity (Rhizopus arrhizus [7]): Active
MFC [8]: 64 µg/mL
MIC [8]: 16 µg/mL
MFC [9]: > 128 µg/mL
MIC [9]: 128 µg/mL
MFC (Rhizopus homothallicus [10]): 64 µg/mL
MIC (Rhizopus homothallicus [10]): 32 µg/mL
MFC (Rhizopus [11]): > 128 µg/mL
MIC (Rhizopus [11]): 128 µg/mL
Activity (Rhizopus arrhizus [12]): Active
MFC [13]: 64 µg/mL
MIC [13]: 16 µg/mL
MFC (Rhizopus homothallicus [14]): > 128 µg/mL
MIC (Rhizopus homothallicus [14]): 128 µg/mL
MFC (Rhizopus arrhizus [15]): > 128 µg/mL
MIC (Rhizopus arrhizus [15]): 128 µg/mL
inhibition zone (IZ) (Rhizopus arrhizus [16]): 18 mm
MFC (Rhizopus arrhizus [17]): > 128 µg/mL
MIC (Rhizopus arrhizus [17]): 128 µg/mL
inhibition zone (IZ) (Rhizopus arrhizus [18]): 19 mm
MFC (Rhizopus arrhizus [19]): > 128 µg/mL
MIC (Rhizopus arrhizus [19]): 128 µg/mL
MFC [20]: > 128 µg/mL
MIC [20]: 128 µg/mL
inhibition (Rhizopus arrhizus [21]): inactive
MFC (Mucor circinelloides [22]): > 128 µg/mL
MIC (Mucor circinelloides [22]): 128 µg/mL
inhibition zone (IZ) (Rhizopus arrhizus [23]): 21 mm
MFC (Rhizopus arrhizus [24]): > 128 µg/mL
MIC (Rhizopus arrhizus [24]): 128 µg/mL
MFC (Rhizopus homothallicus [25]): > 128 µg/mL
MIC (Rhizopus homothallicus [25]): 128 µg/mL
